Assay outcomes deposited in PubChem by several laboratories.
This is one part of a sample in which hits are shown more often than they occur.
CHOP inh – inhibitors of CHOP induction in ER stress response. CHO-K1 CHOP-promoter luciferase, tunicamycin-induced, 15-18 h. inhibition, % at 10 µM. 3.8% of 220,000 active. AID 2732;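 active means compounds that reduced the stress-induced luciferase reporter signal by more than about 70% of percent inhibition, limit read from the data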
UPR CHOP act – apoptotic UPR (CHOP) activation. 0.34% of 330,000 active. activation, % at 10 µM. CHO-CHOP luciferase reporter, luminescence; percent of tunicamycin response over DMSO baseline;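 active means at 10 µM dose, activation of 40% or more, normalized to positive control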
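Assay system: CHO cells with stable CHOP pathway luciferase reporter; Buffer or medium: F12 plus 10% serum; Times: 16-18 h cell attachment, then 6 h compound exposure, 37 °C; Signal: luciferase luminescence; Read-out basis: percent activation relative to tunicamycin control; Control set: tunicamycin high control, DMSO low control.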
TbMetRS inhib – blocks T. brucei methionyl-tRNA synthetase activity; inhibition, % at 11.9 µM; 0.4% of 360,000 active; purified T. brucei MetRS, ATP depletion, Kinase-Glo luminescence;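 active means inhibition above a per-plate cutoff of the control wells' mean inhibition plus 3 SD, cut at about 5.5% in these data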
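Dosing: 11.9 µM single point; system: parasite MetRS enzyme; technique: luminescence of leftover ATP; times: 15 min enzyme-compound preincubation, 2 h reaction, 10 min detection, 25 °C; replicates: each compound tested once; read-out basis: percent inhibition relative to median high and low control wells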
V-ATPase pHluor – regulators of yeast V-ATPase proton transport. S. cerevisiae, pHLuorin cytosolic pH fluorescence. response, % at 10 µM. 0.37% of 350,000 active. AID 504577; in the data active means response mostly above about 7.3%, no sharp cut-off; inactive means mostly below about 5.4%; further: actives read high
UPR XBP1 act – adaptive UPR (XBP1) activation; AID 463104; 0.33% of 330,000 active; activation, % at 20 µM; CHO-XBP1 luciferase reporter, IRE1-XBP1 UPR activation, luminescence; percent of tunicamycin response, DMSO as zero;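 active means versus positive control, 20 µM dose yields 30% or more activation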
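Material: CHO cell line with stable XBP1 luciferase reporter; schedule: 16-18 h cell attachment at 37 °C, then 6 h compound exposure; signal: glow luminescence from Steady-Glo reagent; medium: serum-containing F12 medium, 10% FBS; benchmarks: tunicamycin 10 µg/mL and vehicle-only wells; read-out: percent activation relative to tunicamycin reference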
CHOP inh conf – confirmation of CHOP induction inhibitors; 45% of 2,100 active; inhibition, % at 10 µM; CHO-CHOP promoter luciferase reporter, tunicamycin-induced, luminescence; shares compounds with CHOP inh;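 active means mean of three repeat readings of reporter signal inhibition above a set limit, cut at about 70% in these data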
A number is an active result; i = inactive; nt = not tested or not shown; ! = not active in a repeat.

SMILES	CHOP inh	UPR CHOP act	TbMetRS inhib	V-ATPase pHluor	UPR XBP1 act	CHOP inh conf
COc1ccccc1NC(=O)Nc1nc(C(N)Cc2ccc(Cl)cc2)cs1 (stereo not drawn)	nt	nt	i	nt	nt	nt
Cc1cccc(NC(=O)c2c(O)c3cccc4c3n(c2=O)CCC4)n1	i	nt	nt	nt	nt	nt
COc1ccc(OCCNS(=O)(=O)c2ccc3oc4ccccc4c3c2)cc1	i	i	i	i	i	nt
COc1ccc(C(=O)NNC(=S)NC(=O)c2cc(-c3ccccc3)nc3ccccc23)cc1	i	i	i	i	i	nt
CC1(c2nc3ccccc3[nH]2)c2ccccc2C(=O)N1Cc1ccccn1 (stereo not drawn)	nt	nt	i	nt	nt	nt
CCc1ccc2c(c1)C(c1ccc([N+](=O)[O-])cc1)=NNC(c1ccc(C)cc1)=N2	97	i	i	i	i	83
C=CCOC(=O)C1=C(C)NC(SCC(=O)Nc2nccs2)=C(C#N)C1c1cccs1 (stereo not drawn)	99	i	i	i	i	i
CC(C)C(=O)N1CCC(CN=Cc2c(O)n(C3CCCCC3)c(=O)n(C3CCCCC3)c2=O)CC1	104	nt	i	i	nt	118
CC(C)N(Cc1nc(-c2ccc3c(c2)OCO3)no1)Cc1nccn1C	i	i	i	i	i	nt
Cc1onc(-c2ccccc2)c1C(=O)NNC(=S)NC(=O)c1ccc(Br)cc1	i	nt	i	i	nt	nt
O=C1NC[C@@H](CCCCN2C[C@H](Cc3ccc(O)cc3)N(CCc3ccccc3)C(=O)C2=O)N(CCc2ccc(O)cc2)C1=O	nt	nt	i	nt	nt	nt
C/C(=N\NC(=O)c1nn(C)c(C)c1Br)c1ccc(NC(=O)c2ccoc2C)cc1	100	i	i	i	i	115
CCCOc1ccccc1OCC(=O)Nc1cccc(S(=O)(=O)NC2=NCCC2)c1	nt	i	i	i	i	nt
CC(C)C[C@H](NC(=O)OC(C)(C)C)C(=O)N/N=C/C1=Cc2ccccc2OC1C (stereo partly drawn)	103	i	i	i	i	91
CCCCN(C(=O)C1CC(=O)N(CCc2ccc(OC)c(OC)c2)C1)c1c(N)n(CC(C)C)c(=O)[nH]c1=O (stereo not drawn)	nt	nt	i	i	nt	nt
CC(C)C(c1nnnn1C1CCCCC1)N1CCc2ccccc2C1 (stereo not drawn)	i	i	i	i	i	nt
O=C1NCN(c2ccccc2)C12CCN(CCCC(c1ccc(F)cc1)c1ccc(F)cc1)CC2	106!	i	i	i	i	123
CCN1C=CC(=C2C(=O)c3ccccc3C2=O)C=C1	100	i	i	i	i	115
COc1cc(NS(=O)(=O)c2ccc(NC(=S)Nc3ccccc3)cc2)nc(OC)n1	nt	i	i	i	i	nt
CC(=O)Nc1ccc(NC(=O)C(C)OC(=O)c2cccc(S(=O)(=O)N3CCCCCC3)c2)cc1 (stereo not drawn)	nt	i	i	15	i	nt
O=C(Nc1nnc(Cc2ccc(F)cc2)s1)Nc1ccccc1F	nt	i	i	i	i	nt
COc1ccc(CCNC(=O)c2ccc([N+](=O)[O-])cc2Cl)cc1OC	nt	i	i	i	i	nt
O=C(Nc1ccc(Br)cc1)c1ccc(N2C(=O)C3CC=C(Cl)CC3C2=O)cc1 (stereo not drawn)	77.0	i	i	i	i	nt
CN1CCN(/N=C/c2ccc(N(c3ccccc3)c3ccccc3)cc2)CC1	105	i	i	i	i	i
Cc1cc(Sc2nc(N)ncc2[N+](=O)[O-])ncn1	106	i	i	i	i	i
SMILES	CHOP inh	UPR CHOP act	TbMetRS inhib	V-ATPase pHluor	UPR XBP1 act	CHOP inh conf
CC(C)(C)c1cc(C(F)(F)F)nc(SCCCNC(=O)c2ccco2)n1	86	i	i	i	i	nt
CCn1c(SCC(=O)Nc2sc3c(c2C#N)CCCC3)nnc1-c1ccco1	i	i	i	i	i	nt
COc1ccccc1-c1cc(C(F)(F)F)nc(S(=O)(=O)CCCC(=O)NC(C)C)n1	112	i	i	i	i	117
CCn1c(=O)c(C(=O)CN2CCCc3ccccc32)c(N)n(Cc2ccccc2)c1=O	97	i	i	i	i	i
O=C(NNC(=S)NCc1ccco1)c1cccs1	i	i	i	i	i	nt
COc1ccc(CCNCC(O)Cn2c3ccccc3c3ccccc32)cc1OC (stereo not drawn)	i	i	i	i	i	nt
Cc1nn2c(N)c(C#N)cnc2c1-c1ccc(Cl)cc1	98	i	i	i	i	i
O=C1CCCN1CCCn1cnc2c([nH]c3ccc(F)cc32)c1=O	i	i	i	i	i	nt
COc1cccc(C(=O)O)c1OS(=O)(=O)c1ccc(C)cc1	nt	nt	i	i	nt	nt
COc1ccc(/C=C/C(=O)NC(=S)NNC(=O)Cc2cccs2)cc1	110	i	i	i	i	i
CCOc1cccc(CNCCO)c1OCc1ccc(Cl)cc1	i	i	i	i	i	nt
CCOC(=O)C1(Cc2ccc(OC)cc2)CCN(C(=O)C2=CCCC2)CC1	102	i	i	i	i	i
COc1ccc(/C=N/Nc2nc(Nc3ccccc3)nc(N3CCCCC3)n2)cc1OC	i	i	i	i	i	nt
Cc1ccnc(NC(=O)c2sc3ccccc3c2Cl)c1	99	i	i	i	i	i
COCC(=O)N1CCC(n2nccc2NC(=O)CCOc2ccccc2)CC1	nt	i	i	i	i	nt
CCCCCCCCC(=O)NNC(=O)c1c(O)c2ccccc2n(CC)c1=O	i	i	i	i	i	nt
Cc1cccc(OCCn2c(NC(=O)c3ccco3)nc3ccccc32)c1	104	i	i	i	i	i
O=C1CC(SCCc2nc3ccccc3[nH]2)C(=O)N1c1ccc(Cl)cc1 (stereo not drawn)	i	i	21.2	i	i	nt
C=CCOC(=O)C1=C(C)NC(SCC(=O)Nc2nccs2)=C(C#N)C1c1ccc(Cl)cc1 (stereo not drawn)	106	i	i	i	i	132
O=S(=O)(Nc1ccc(-n2cccc2)cc1)c1ccc(Cl)cc1Cl	102	i	i	i	i	i
COc1ccc(C(=O)/C(=C\c2ccco2)N2C=CC=CC2=C(C#N)C#N)cc1	107	i	i	i	i	nt
COC(=O)Cc1ccc(NC(=S)NCCO)cc1	i	i	i	i	i	nt
CCN(C(=O)c1cc2c(=O)[nH]c3ccc(C)cc3c2s1)c1cccc(C)c1	98	i	i	i	i	i
Cc1cc(C)cc(Oc2ccccc2C=O)c1	99	i	i	i	i	i
Cc1ccc(/C=C/C(=O)NC(=S)Nc2ccccc2C(=O)NC2CCCCC2)cc1	i	i	i	i	i	nt
C#Cc1ccc(NC(=O)C2(C)CCN2C(=O)c2cc(C)n(C)n2)cc1 (stereo not drawn)	nt	nt	i	nt	nt	nt
Cc1ccc(NC(=S)Nc2cccc(-c3n[nH]c(=S)o3)c2)cc1	i	i	i	i	i	nt
CCCCCCCCCCCCCCCCn1cc[n+](C)c1	81	i	i	i	i	115
COc1cccc(C(NC(C)=O)c2nc(-c3csc4ccccc34)cs2)c1 (stereo not drawn)	nt	nt	i	nt	nt	nt
Cc1ccc(NC(=O)C2=C(c3ccccc3)S(=O)(=O)CCS2(=O)=O)cc1	109	i	i	i	i	i
